# Laboratory results reported in ChEMBL document CHEMBL4665652, “Discovery of novel quinoline sulphonamide derivatives as potent, selective and orally active RORγ inverse agonists” (Bioorg Med Chem Lett, 2019).
# Assays:
# [1] = (§1) In vivo inverse agonist activity at RORgamma in MOG(35-55) peptide/PTX-induced mechanistic C57BL/6 mouse model assessed as anti-CD3 induced IL-6 level in serum at 30 mg/kg, po dosed for 5 days during MOG/PTX priming and followed by 45 mins prior to anti-CD3 challenge and measured after 2 hrs relative to control; format: functional; conditions: time 5 day
# Method in brief: (§2)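 Mice immunized with mouse MOG35-55 peptide plus pertussis toxin. After 5 days, compound given orally as a suspension in methylcellulose 400cp + 1% poloxamer, 45 min before an anti-CD3 challenge. Circulating cytokines measured 2 h later. Comparison vs vehicle by Dunnett post test.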
# [2] = Cmax in mouse at 30 mg/kg, po; format: ADME, organism-based; parameters: route oral, dose 30 mg/kg; conditions: in vivo
# Method in brief: (§3)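 Mice dosed orally at 10, 30 or 100 mg/kg as a suspension in 1% methylcellulose 400cp + 0.1% Poloxamer (188). Tmax, Cmax, AUClast and oral t1/2 were taken from plasma concentration–time profiles. Ratios are the value at each dose over the value at 10 mg/kg.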
# [3] = as §1, with “IFNgamma” for “IL-6”, “100” for “30”; format: functional; conditions: time 5 day; method in brief: as §2
# [4] = target: T1, Nuclear receptor ROR-gamma (Homo sapiens, UniProt P51449); assay: Inverse agonist activity at pSG5GAL4-DBD/LBD fused human RORgamma receptor expressed in COS7 cells co-expressing 5 copies of GAL4 response element after 18 hrs by luciferase reporter gene based assay; format: cell-based
# T1 sequence (P51449 whole entry): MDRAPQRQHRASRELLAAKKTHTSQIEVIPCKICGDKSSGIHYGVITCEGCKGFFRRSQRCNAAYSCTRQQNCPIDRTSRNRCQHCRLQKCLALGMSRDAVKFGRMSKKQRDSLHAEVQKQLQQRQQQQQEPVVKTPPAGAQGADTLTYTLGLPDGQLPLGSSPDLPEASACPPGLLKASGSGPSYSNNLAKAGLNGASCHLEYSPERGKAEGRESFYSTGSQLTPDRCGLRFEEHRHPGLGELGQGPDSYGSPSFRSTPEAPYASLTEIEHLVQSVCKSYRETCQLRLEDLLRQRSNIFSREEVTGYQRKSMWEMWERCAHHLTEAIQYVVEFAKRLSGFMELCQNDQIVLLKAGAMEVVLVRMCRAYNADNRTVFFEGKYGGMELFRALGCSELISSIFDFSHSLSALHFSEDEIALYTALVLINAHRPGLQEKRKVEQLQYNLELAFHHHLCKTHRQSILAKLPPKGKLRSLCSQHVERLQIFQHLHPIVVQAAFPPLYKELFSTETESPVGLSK
# [5] = Ratio of AUClast in mouse at 100 mg/kg, po to AUClast in mouse at 10 mg/kg, po; format: ADME, organism-based; conditions: in vivo; method in brief: as §3
# [6] = as §1, with “TNFalpha” for “IL-6”; format: functional; conditions: time 5 day; method in brief: as §2
# [7] = Half life in mouse at 1 mg/kg, iv; format: ADME, organism-based; conditions: in vivo
# Method in brief: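 Mouse PK with iv 1 mg/kg and po 10 mg/kg, oral dose as a suspension in 1% methylcellulose 400cp + 0.1% Poloxamer 188. Plasma clearance (total and unbound), iv t1/2 and oral bioavailability F were derived from the iv and po profiles.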
# [8] = Tmax in mouse at 100 mg/kg, po; format: ADME, organism-based; conditions: in vivo
# Method in brief: (§4)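 Mice dosed orally with an ascending-dose series at 10, 30 and 100 mg/kg. Compound given as a suspension in 1% methylcellulose 400cp + 0.1% poloxamer. Plasma Tmax taken from the concentration profiles. The Cmax ratio is expressed relative to the 10 mg/kg dose.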
# [9] = target: Cytochrome P450 3A4 (Homo sapiens, UniProt P08684); assay: Drug metabolism assessed as CYP3A4 (unknown origin) mediated metabolite formation; format: ADME
# [10] = system: Mus musculus; assay: Immunosuppressive activity in PLP (139 to 151 residues)-induced experimental autoimmune encephalomyelitis mouse model assessed as incidence of disease at 30 mg/kg, po administered bid starting from immunization relative to control; format: functional
# Method in brief: (§5)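 EAE induced in mice by immunization with proteolipid protein peptide PLP139-151; ascending paralysis develops 10–12 days post-immunization. Compound dosed orally b.i.d. starting from immunization. Disease onset/incidence scored relative to control.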
# [11] = Tmax in mouse at 10 mg/kg, po; format: ADME, organism-based; conditions: in vivo; method in brief: as §4
# [12] = as §1, with “IL-2” for “IL-6”; format: functional; conditions: time 5 day; method in brief: as §2
# [13] = system: Mus musculus; assay: (§6) In vivo inverse agonist activity at RORgamma in po dosed MOG(35-55) peptide/PTX-induced mechanistic C57BL/6 mouse model assessed as anti-CD3 induced IL-17F level in serum dosed for 5 days during MOG/PTX priming and followed by 45 mins prior to anti-CD3 challenge and measured after 2 hrs relative to control; format: functional, organism-based; conditions: dose mg/kg 10-100, time 5.0 day; method in brief: as §2
# [14] = as §1, with “IL-22” for “IL-6”, “100” for “30”; format: functional; conditions: time 5 day; method in brief: as §2
# [15] = as §1, with “IL-2” for “IL-6”, “100” for “30”; format: functional; conditions: time 5 day; method in brief: as §2
# [16] = Half life in mouse at 30 mg/kg, po; format: ADME, organism-based; conditions: in vivo; method in brief: as §3
# [17] = as §1, with “IL-17F” for “IL-6”; format: functional; conditions: time 5 day; method in brief: as §2
# [18] = Unbound plasma clearance in mouse at 10 mg/kg, po or 1 mg/kg, iv; format: ADME, organism-based; conditions: in vivo
# Method in brief: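 Mouse PK using two routes: iv at 1 mg/kg and po at 10 mg/kg. The po dose was a suspension in 1% methylcellulose 400cp + 0.1% Poloxamer 188. Unbound plasma clearance derived from the plasma profiles.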
# [19] = target: CYP2C9 (Homo sapiens, UniProt P11712); assay: Inhibition of CYP2C9 (unknown origin) at 1 uM relative to control; format: ADME
# [20] = as §1, with “IFNgamma” for “IL-6”; format: functional; conditions: time 5 day; method in brief: as §2
# [21] = Half life in mouse at 10 mg/kg, po; format: ADME, organism-based; conditions: in vivo; method in brief: as §3
# [22] = as §6, with “in” for “in po dosed”, “serum at 100 mg/kg, po” for “serum”; format: functional; conditions: time 5 day; method in brief: as §2
# [23] = Cmax in mouse at 10 mg/kg, po; format: ADME, organism-based; parameters: route oral, dose 10 mg/kg; conditions: in vivo; method in brief: as §3
# [24] = Stability in human microsomes assessed as unbound intrinsic clearance; format: ADME, Microsome
# Method in brief: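 Unbound intrinsic clearance measured in human and mouse liver microsomes, expressed in L/h/kg. Values are geometric means of at least two separate runs.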
# [25] = system: Mus musculus; assay: Immunosuppressive activity in PLP (139 to 151 residues)-induced experimental autoimmune encephalomyelitis mouse model assessed as reduction in disease onset at 60 mg/kg, po administered bid starting from immunization relative to control; format: functional; method in brief: as §5
# [26] = Ratio of Cmax in mouse at 30 mg/kg, po to Cmax in mouse at 10 mg/kg, po; format: ADME, organism-based; conditions: in vivo; method in brief: as §4
# Chain of Cytochrome P450 3A4 (P08684 whole entry, the tested form may be a part): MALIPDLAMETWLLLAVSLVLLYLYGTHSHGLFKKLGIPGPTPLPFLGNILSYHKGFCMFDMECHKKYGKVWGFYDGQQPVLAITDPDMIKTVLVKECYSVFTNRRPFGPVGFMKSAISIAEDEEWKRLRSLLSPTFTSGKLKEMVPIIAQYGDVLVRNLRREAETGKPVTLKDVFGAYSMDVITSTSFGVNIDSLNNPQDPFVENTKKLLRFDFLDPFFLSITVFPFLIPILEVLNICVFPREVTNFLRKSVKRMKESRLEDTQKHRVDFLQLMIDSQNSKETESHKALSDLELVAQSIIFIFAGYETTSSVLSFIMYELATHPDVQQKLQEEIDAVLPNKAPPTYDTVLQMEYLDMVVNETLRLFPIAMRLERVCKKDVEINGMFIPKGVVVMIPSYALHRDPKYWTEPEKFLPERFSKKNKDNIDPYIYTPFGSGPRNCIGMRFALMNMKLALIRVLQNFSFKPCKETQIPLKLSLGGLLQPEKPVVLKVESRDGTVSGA
# Chain of CYP2C9 (P11712 whole entry): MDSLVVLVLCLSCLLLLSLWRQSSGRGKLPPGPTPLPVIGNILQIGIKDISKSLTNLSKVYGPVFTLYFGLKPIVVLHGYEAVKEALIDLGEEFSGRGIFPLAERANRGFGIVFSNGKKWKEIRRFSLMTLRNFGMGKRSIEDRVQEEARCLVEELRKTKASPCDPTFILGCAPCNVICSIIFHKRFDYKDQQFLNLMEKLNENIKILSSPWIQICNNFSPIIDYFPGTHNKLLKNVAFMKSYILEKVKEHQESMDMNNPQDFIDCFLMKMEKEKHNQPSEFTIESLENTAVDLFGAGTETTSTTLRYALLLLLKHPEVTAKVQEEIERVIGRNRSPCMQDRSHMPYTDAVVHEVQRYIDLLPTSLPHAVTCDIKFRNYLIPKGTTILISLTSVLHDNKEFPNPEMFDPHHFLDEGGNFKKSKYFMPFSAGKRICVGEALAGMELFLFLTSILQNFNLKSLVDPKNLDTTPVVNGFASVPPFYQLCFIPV
smiles,measurement,setting,value
CNC(=O)[C@@H]1CCCN1S(=O)(=O)c1ccc(Cl)c(COc2cccc3c(-c4cncn4C)cc(C(C)C)nc23)c1Cl,Activity,[1],-56%
same,Cmax,[2],11800 ng/mL
same,Activity,[3],-81%
same,EC50,[4],220 nM
same,Ratio,[5],58
same,Activity,[6],-27%
same,half-life,[7],9.6 min
same,Tmax,[8],3 h
same,Fm,[9],87%
same,Activity,[10],100%
same,Tmax,[11],15 min
same,Activity,[12],-30%
same,Activity,[13],Dose-dependent effect
same,Activity,[14],-45%
same,Activity,[15],-46%
same,half-life,[16],60 min
same,Activity,[17],-49%
same,CL free,[18],97 L/h/kg
same,inhibition at 1 µM,[19],100%
same,Activity,[20],-45%
same,half-life,[21],< 60 min
same,Activity,[22],-60%
same,Cmax,[23],3320 ng/mL
same,CL free,[24],2 L/h/kg
same,inhibition in vivo at 60 mg/kg,[25],81%
same,Ratio,[26],3.5
